Results: ChEMBL document CHEMBL1153326, “Benzo(h)quinoline derivatives as G-quadruplex binding agents” (Bioorg Med Chem Lett, 2009)

Tests used:
Assay type in all cases: nucleic-acid assay
Nucleic Acid [1] = test: Binding affinity to human telomeric DNA G-quadruplex assessed as melting temperature at 0.5 uM by fluorescein-rhodamine based FRET assay
How it was run: (§1)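 Human telomeric-repeat G-quadruplex oligo carrying a 5'/3' fluorescein–rhodamine FRET pair. Compound at 0.5 µM with the oligo at half that concentration, in 10 mM cacodylate, 100 mM NaCl, pH 7.4. Heated from 20 to 80 °C at 1 °C/min with a 2 min equilibration at each step. Emission read at 518 nm; Tm taken from the melting curve, ΔTm against no compound.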

Nucleic Acid [2] = test: Binding affinity to human telomeric DNA G-quadruplex assessed as change in melting temperature at 0.5 uM by fluorescein-rhodamine based FRET assay; how it was run: as §1
Nucleic Acid [3] = test: Displacement of thiazole orange from synthetic oligo 22G DNA G-quadruplex by fluorescence displacement assay
How it was run: (§2)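 Compound titrated into 0.25 µM oligonucleotide (22G quadruplex or 17 bp duplex) with thiazole orange in 10 mM cacodylate, pH 7.4, plus 100 mM KCl. Full fluorescence spectrum recorded after each addition and peak area plotted against compound concentration. Concentration cutting the area by 50% taken as IC50; binding constant calculated from a simple competitive binding model.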

Nucleic Acid [4] = test: Displacement of thiazole orange from synthetic oligo 17bp DNA duplex by fluorescence displacement assay; how it was run: as §2
Nucleic Acid [5] = test: Selectivity for synthetic oligo 22G DNA G-quadruplex over synthetic oligo 17bp DNA duplex
How it was run: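 Ratio of the thiazole-orange displacement binding constant for the 22G quadruplex to that for the 17 bp duplex. Both constants come from titrating compound into 0.25 µM oligo with dye in 10 mM cacodylate, pH 7.4, 100 mM KCl, taking the 50% loss of peak area as IC50, and applying a competitive binding model.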

Nucleic Acid [6] = test: Binding affinity to human telomeric DNA assessed as equilibrium binding constant by SPR
How it was run: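 SPR steady-state analysis against human telomeric quadruplex and duplex DNA, with multiple injections over a range of drug concentrations. Binding constants derived from the relative instrument response.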

Nucleic Acid [7] = test: Binding affinity to DNA G-quadruplex

Row | SMILES | Tm (Nucleic Acid [1]) [°C] | ΔTm (Nucleic Acid [2]) [°C] | K (Nucleic Acid [3]) [×10⁵ /M] | K (Nucleic Acid [4]) [×10⁵ /M] | Ratio (Nucleic Acid [5]) | K (Nucleic Acid [6]) [×10⁵ /M] | Kapp (Nucleic Acid [7]) [×10⁴ /M]
1 | O=C(Nc1ccccc1)c1c[nH]c2c(ccc3ccccc32)c1=O | 52.3 | 1.05 | 1.4 | 6 | 0.22 |  | 
2 | CN(C)c1ccc(NC(=O)c2cc(=O)c3ccc4ccccc4c3[nH]2)cc1 | 51.6 | 0.41 | 3.9 | 0.53 | 7.4 | 0.3 | 
3 | O=C(NCCN1CCCCC1)c1c[nH]c2c(ccc3ccccc32)c1=O | 56.4 | 5.17 | 2.5 | 0.24 | 10.4 |  | 
4 | O=C(Nc1ccncc1)c1cc(=O)c2ccc3ccccc3c2[nH]1 | 51.9 | 0.69 | 0.42 | 0.5 | 0.84 |  | 
5 | O=C(NCCN1CCNCC1)c1c[nH]c2c(ccc3ccccc32)c1=O | 52.4 | 1.19 | 0.3 | 0.75 | 0.4 |  | 
6 | O=C(NCCN1CCCCC1)c1cc(=O)c2ccc3ccccc3c2[nH]1 | 52.2 | 1 | 0.05 | 1.1 | 0.05 |  | 
7 | CN1CCN(CCNC(=O)c2c[nH]c3c(ccc4ccccc43)c2=O)CC1 | 54.9 | 3.69 | 0.19 | 0.5 | 0.37 | 0.5 | 
8 | O=C(NCCN1CCNCC1)c1cc(=O)c2ccc3ccccc3c2[nH]1 | 52.5 | 1.27 | 0.53 | 2.5 | 0.21 |  | 
9 | O=C(NCCN1CCCC1)c1c[nH]c2c(ccc3ccccc32)c1=O | 56 | 4.36 | 0.53 | 0.21 | 2.5 | 0.4 | 
10 | O=C(NCCN1CCCC1)c1cc(=O)c2ccc3ccccc3c2[nH]1 | 52.6 | 1.35 | 0.23 | 0.41 | 0.55 |  | 
11 | CN(C)c1ccc(NC(=O)c2c[nH]c3c(ccc4ccccc43)c2=O)cc1 | 51.4 | 0.19 | 0.53 | 0.74 | 0.71 |  | 
12 | CN(C)CCCNC(=O)c1cc2[nH]c3c(cnc4ccc([N+](=O)[O-])cc43)c(=O)c2n1C |  |  |  |  |  |  | 2.7
13 | O=C(Nc1ccncc1)c1c[nH]c2c(ccc3ccccc32)c1=O | 56.5 | 5.29 | 1.4 | 2.5 | 0.51 |  | 
